Measurements from article PMC2193521 (The Journal of Experimental Medicine, 2001).
“Also recorded” adds a separate entry of the source.

How the values were obtained:
m6 TCR [1] = type: binding, mouse; settings: calculated from the flow cytometry kd, room temperature
Method in brief: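 T2-Ld cells (human lymphoblastoid line expressing Ld, ~3 × 10^6/ml) were loaded with peptide (~1–10 μM final) for 2 h at 37°C. They were stained for 30 min with full-length m6 TCR Drosophila supernatant, washed, and held at room temperature in PBS/1% BSA with F23.2 IgG (~300 μg/ml) as competitor. At timed points, ice-cold washes were done and residual TCR was detected by F23.1-biotin/SAv:PE flow cytometry. n = 2–3.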

m6 TCR [2] = assay: SPR of TCR binding to immobilized null MCMV/L^d/Ig; parameters: species or system mouse; settings: PBS, 25°C
Method in brief: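 MCMV-loaded Ld/IgG1 fusion (peptide at 100-fold molar excess, pH 6.5, 37°C 1.5 h; refolded pH 7.4, 4°C 24 h; G-200 repurified) was captured on a CM5 chip coated with rabbit anti-mouse IgG. Drosophila-expressed His6 soluble m6 TCR, Ni-NTA and gel-filtration purified, was injected at several concentrations at 30 μl/min. Responses were blank-surface subtracted; regeneration used 10 mM glycine, pH 1.5.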

Row | Substance | t1/2 of m6 TCR on cell-bound peptide/L^d (m6 TCR [1]) | TCR binding to peptide/L^d/Ig immobilized on the chip (m6 TCR [2])
1 | QL9-Y5: QL9 variant with a Tyr substitution for the Phe at position 5 (QLSPYPFDL) | 1,180 s | –
2 | QL9-M5: QL9 variant containing a position five (Phe) substitution (QLSPMPFDL) | 140 s | –
3 | YPHFMPTNL [MCMV] | – | not observed; also recorded: undetectable
